Experimental findings from ChEMBL document CHEMBL1130143, “Probes for narcotic receptor-mediated phenomena. 25. Synthesis and evaluation of N-alkyl-substituted (alpha-piperazinylbenzyl)benzamides as novel, highly selective delta opioid receptor agonists” (J Med Chem, 1997) are described below.

Sequence of Mu-type opioid receptor (Homo sapiens, UniProt P35372) (P35372 whole entry): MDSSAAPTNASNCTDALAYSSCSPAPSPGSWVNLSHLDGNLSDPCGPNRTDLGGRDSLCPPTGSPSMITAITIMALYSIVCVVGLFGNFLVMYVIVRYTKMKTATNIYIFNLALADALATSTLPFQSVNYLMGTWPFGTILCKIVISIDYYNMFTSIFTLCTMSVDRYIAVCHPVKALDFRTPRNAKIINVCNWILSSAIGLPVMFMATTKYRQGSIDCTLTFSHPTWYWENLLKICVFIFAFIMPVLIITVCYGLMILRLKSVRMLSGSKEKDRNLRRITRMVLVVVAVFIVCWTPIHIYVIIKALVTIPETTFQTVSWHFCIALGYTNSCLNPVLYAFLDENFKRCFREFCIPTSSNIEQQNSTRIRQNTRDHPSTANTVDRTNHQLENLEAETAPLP
Sequence of Opioid receptors; mu & delta (Homo sapiens) (P35372 whole entry, looked up): as the sequence (P35372 whole entry) above
Sequence of Opioid receptors; mu & delta (Homo sapiens) (P41143 whole entry, looked up): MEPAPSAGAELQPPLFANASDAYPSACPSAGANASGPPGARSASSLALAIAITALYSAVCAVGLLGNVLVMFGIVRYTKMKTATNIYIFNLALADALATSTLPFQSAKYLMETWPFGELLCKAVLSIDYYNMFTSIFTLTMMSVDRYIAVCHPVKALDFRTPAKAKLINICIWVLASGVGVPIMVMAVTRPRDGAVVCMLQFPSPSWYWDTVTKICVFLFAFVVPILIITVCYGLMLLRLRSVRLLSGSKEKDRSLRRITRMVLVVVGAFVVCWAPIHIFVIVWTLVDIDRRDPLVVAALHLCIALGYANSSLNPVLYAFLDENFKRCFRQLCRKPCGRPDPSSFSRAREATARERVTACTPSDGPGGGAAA
Sequence of Mu-type opioid receptor (Rattus norvegicus, UniProt P33535) (P33535 whole entry): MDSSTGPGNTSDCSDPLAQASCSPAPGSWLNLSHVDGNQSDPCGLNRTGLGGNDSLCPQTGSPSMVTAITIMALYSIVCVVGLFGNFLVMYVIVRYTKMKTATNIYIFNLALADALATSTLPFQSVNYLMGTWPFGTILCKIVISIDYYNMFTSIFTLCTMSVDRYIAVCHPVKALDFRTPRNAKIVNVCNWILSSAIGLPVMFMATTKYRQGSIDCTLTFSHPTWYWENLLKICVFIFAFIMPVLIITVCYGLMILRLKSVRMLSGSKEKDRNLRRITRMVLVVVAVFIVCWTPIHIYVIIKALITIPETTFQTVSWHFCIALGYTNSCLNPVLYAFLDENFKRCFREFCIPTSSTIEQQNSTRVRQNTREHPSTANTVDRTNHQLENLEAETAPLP
Sequence of Kappa-type opioid receptor (P41144 whole entry): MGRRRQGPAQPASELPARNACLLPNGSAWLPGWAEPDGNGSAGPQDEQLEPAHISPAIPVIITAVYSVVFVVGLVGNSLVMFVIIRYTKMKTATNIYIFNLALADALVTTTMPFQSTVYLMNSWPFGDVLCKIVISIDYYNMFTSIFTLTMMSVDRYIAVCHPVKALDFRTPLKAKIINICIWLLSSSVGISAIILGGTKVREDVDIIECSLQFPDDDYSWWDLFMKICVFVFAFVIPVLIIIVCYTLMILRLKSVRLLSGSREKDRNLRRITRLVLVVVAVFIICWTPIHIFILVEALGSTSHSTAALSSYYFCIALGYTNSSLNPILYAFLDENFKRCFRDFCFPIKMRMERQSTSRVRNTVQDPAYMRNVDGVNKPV

The target of one assay is Delta-type opioid receptor (Homo sapiens, UniProt P41143). Briefly: Binding affinity for Opioid receptor delta 1 by the inhibition of binding of [3H]-p-DPDPE human cloned receptors.
Sequence of Delta-type opioid receptor (Homo sapiens, UniProt P41143) (P41143 whole entry): as the sequence (P41143 whole entry, looked up) above
Details: not given
In short, it runs like this:
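Crude membranes from CHO cells stably expressing human δ receptor, with 0.75 nM [³H]-p-Cl-DPDPE. Samples incubated 3 h at 25 °C; nonspecific binding from 10 μM naltrexone; 10 inhibitor concentrations, with totals in duplicate. Filtered on PEI-treated glass-fiber filters, washed with cold saline, scintillation counted. IC50 by nonlinear regression.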
Regarding `C=CCN1C[C@H](C)N([C@H](c2ccc(C(=O)N3CCCCCC3)cc2)c2cccc(OC)c2)C[C@H]1C`, the IC50 is 13 nM. This lies in the double-digit nanomolar range.
`C=CCN1C[C@H](C)N([C@H](c2ccc(C(=O)N(CC)CCCC)cc2)c2cccc(OC)c2)C[C@H]1C` displayed an IC50 of 10.2 nM.
Same read-out and setting: the figure for `C=CCN1C[C@H](C)N([C@H](c2ccc(C(=O)N(CCC)CCC)cc2)c2cccc(OC)c2)C[C@H]1C` is 7.5 nM; for `C=CCN1C[C@H](C)N([C@H](c2ccc(C(=O)N(C)C)cc2)c2cccc(OC)c2)C[C@H]1C` it is 18 nM.
Consider `C=CCN1C[C@H](C)N([C@H](c2ccc(C(=O)N3CCCCC3)cc2)c2cccc(OC)c2)C[C@H]1C`, for which the IC50 came to 38 nM.

Another assay addresses Mu-type opioid receptor (Rattus norvegicus, UniProt P33535). As to the kind of experiment: Binding affinity for Opioid receptor mu 1 by the inhibition of binding of [3H]DAMGO in rat brain membranes. It counts as cell membranes.
Details: not given
In outline: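 Rat brain membranes with [³H]DAMGO at 1-3 nM, incubated 4 h at 25 °C in 50 mM Tris-HCl pH 7.4 plus protease inhibitor cocktail. Nonspecific binding measured with 20 μM levallorphan. Radioligand displaced by nine drug concentrations, in two runs. Drugs diluted in 10 mM Tris-HCl pH 7.4 containing 1 mg/mL BSA. IC50 reported.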
With `C=CCN1C[C@H](C)N([C@H](c2ccc(C(=O)N3CCCCCC3)cc2)c2cccc(OC)c2)C[C@H]1C`, the IC50 is more than 2500 nM.
In the case of `C=CCN1C[C@H](C)N([C@H](c2ccc(C(=O)N(CC)CCCC)cc2)c2cccc(OC)c2)C[C@H]1C`, the IC50 is 1890 nM. This lies in the single-digit micromolar range.
In turn, `C=CCN1C[C@H](C)N([C@H](c2ccc(C(=O)N(CCC)CCC)cc2)c2cccc(OC)c2)C[C@H]1C` gave an IC50 of 3990 nM. This IC50 lies about 2.1-fold higher than the previous one.
On the same count and under the same terms, the figure for `C=CCN1C[C@H](C)N([C@H](c2ccc(C(=O)N(C)C)cc2)c2cccc(OC)c2)C[C@H]1C` is 3260 nM; for `C=CCN1C[C@H](C)N([C@H](c2ccc(C(=O)N3CCCCC3)cc2)c2cccc(OC)c2)C[C@H]1C` it is more than 2500 nM.

Another assay addresses Kappa-type opioid receptor (Cavia porcellus, UniProt P41144). As to the kind of experiment: Binding affinity for Opioid receptor kappa 1 by the inhibition of binding of [3H]U-69593 in guinea pig brain membranes.
Details: not given
It is filed as cell membranes. In short, it runs like this: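 Guinea pig brain membranes, first depleted of μ and δ sites by pretreatment with irreversible ligands BIT and FIT. Nonspecific binding from 1 μM U69,593. Nine concentrations, run twice. IC50 reported.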
For the compound `C=CCN1C[C@H](C)N([C@H](c2ccc(C(=O)N3CCCCCC3)cc2)c2cccc(OC)c2)C[C@H]1C`, the IC50 is more than 10000 nM.
For the compound `C=CCN1C[C@H](C)N([C@H](c2ccc(C(=O)N(CC)CCCC)cc2)c2cccc(OC)c2)C[C@H]1C`, the IC50 was more than 10000 nM.
Compound `C=CCN1C[C@H](C)N([C@H](c2ccc(C(=O)N(CCC)CCC)cc2)c2cccc(OC)c2)C[C@H]1C` came in with an IC50 of more than 10000 nM.
On to `C=CCN1C[C@H](C)N([C@H](c2ccc(C(=O)N(C)C)cc2)c2cccc(OC)c2)C[C@H]1C`, for which the IC50 was more than 10000 nM.
`C=CCN1C[C@H](C)N([C@H](c2ccc(C(=O)N3CCCCC3)cc2)c2cccc(OC)c2)C[C@H]1C`: the IC50 is more than 10000 nM.

The target in the next assay is Delta-type opioid receptor (Rattus norvegicus, UniProt P33533). Briefly: Binding affinity for Opioid receptor delta 1 by the inhibition of binding of [3H]DADAL in rat brain membranes. It counts as cell membranes.
Sequence of Delta-type opioid receptor (Rattus norvegicus, UniProt P33533) (P33533 whole entry): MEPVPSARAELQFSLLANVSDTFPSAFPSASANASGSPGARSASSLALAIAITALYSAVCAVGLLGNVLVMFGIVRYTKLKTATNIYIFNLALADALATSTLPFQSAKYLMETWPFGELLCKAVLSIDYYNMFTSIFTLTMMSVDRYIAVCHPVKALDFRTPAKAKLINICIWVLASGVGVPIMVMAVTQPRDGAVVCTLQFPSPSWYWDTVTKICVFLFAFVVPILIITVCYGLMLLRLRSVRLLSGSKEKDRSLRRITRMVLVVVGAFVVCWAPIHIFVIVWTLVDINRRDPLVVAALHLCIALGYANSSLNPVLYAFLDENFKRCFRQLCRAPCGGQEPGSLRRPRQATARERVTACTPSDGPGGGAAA
Details: not given
In outline:
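Rat brain membranes labelled with [³H]DADLE at 1.7-2.5 nM. Incubation 3-4 h at 25 °C in Tris-HCl pH 7.4 with 100 mM choline chloride, 3 mM MnCl₂, protease inhibitor cocktail and 100 nM DAMGO to block μ sites. Nonspecific binding defined with 20 μM levallorphan. Nine test concentrations, run twice. IC50 reported.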
The compound `C=CCN1C[C@H](C)N([C@H](c2ccc(C(=O)N3CCCCCC3)cc2)c2cccc(OC)c2)C[C@H]1C` yielded an IC50 of 8.2 nM. This lies in the single-digit nanomolar range.
`C=CCN1C[C@H](C)N([C@H](c2ccc(C(=O)N(CC)CCCC)cc2)c2cccc(OC)c2)C[C@H]1C` came in with an IC50 of 6.6 nM.
On the same count and under the same terms, the figure for `C=CCN1C[C@H](C)N([C@H](c2ccc(C(=O)N(CCC)CCC)cc2)c2cccc(OC)c2)C[C@H]1C` is 13.1 nM; for `C=CCN1C[C@H](C)N([C@H](c2ccc(C(=O)N(C)C)cc2)c2cccc(OC)c2)C[C@H]1C` it is 4.8 nM; for `C=CCN1C[C@H](C)N([C@H](c2ccc(C(=O)N3CCCCC3)cc2)c2cccc(OC)c2)C[C@H]1C` it is 14.6 nM.

The next assay addresses Mu-type opioid receptor (Homo sapiens, UniProt P35372). Briefly: Binding affinity for micro receptors by the inhibition of binding of [3H]DAMGO to Opioid receptor mu 1 in human cloned receptors.
Details: not given
In outline:
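Crude membranes from B82 mouse fibroblasts stably expressing human μ receptor, with 1.0 nM [³H]DAMGO. Samples incubated 3 h at 25 °C; nonspecific binding from 10 μM naltrexone; 10 inhibitor concentrations, with totals in duplicate. Filtered on PEI-treated glass-fiber filters, washed with cold saline, scintillation counted. IC50 by nonlinear regression.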
`C=CCN1C[C@H](C)N([C@H](c2ccc(C(=O)N3CCCCCC3)cc2)c2cccc(OC)c2)C[C@H]1C` registered an IC50 of 4470 nM.
Same read-out and setting: the figure for `C=CCN1C[C@H](C)N([C@H](c2ccc(C(=O)N(CC)CCCC)cc2)c2cccc(OC)c2)C[C@H]1C` is 3340 nM; for `C=CCN1C[C@H](C)N([C@H](c2ccc(C(=O)N(CCC)CCC)cc2)c2cccc(OC)c2)C[C@H]1C` it is 6080 nM.
Consider `C=CCN1C[C@H](C)N([C@H](c2ccc(C(=O)N(C)C)cc2)c2cccc(OC)c2)C[C@H]1C`, for which the IC50 amounted to 9720 nM. This IC50 lies about 1.6-fold higher than the previous one.
Regarding `C=CCN1C[C@H](C)N([C@H](c2ccc(C(=O)N3CCCCC3)cc2)c2cccc(OC)c2)C[C@H]1C`, the IC50 was found to be 6000 nM. Compared with the last compound, the IC50 is about 1.6-fold lower.

The species entered for another assay is Cavia porcellus. Briefly: Binding affinity ratio of kappa opioid receptor (guinea pig brain membranes) with respect to delta opioid receptor( rat brain membranes). It is filed as cell membranes. Particulars: Membrane. In short, it runs like this:
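Ratio of IC50 from [³H]U69,593 binding to μ/δ-depleted guinea pig brain membranes over IC50 from [³H]DADLE binding to rat brain membranes (μ sites blocked with 100 nM DAMGO). Both assays run at 25 °C in Tris-HCl pH 7.4, nine concentrations, run twice.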
For the compound `C=CCN1C[C@H](C)N([C@H](c2ccc(C(=O)N3CCCCCC3)cc2)c2cccc(OC)c2)C[C@H]1C`, the Ratio was more than 1220.
Still for that read-out and setting: the figure for `C=CCN1C[C@H](C)N([C@H](c2ccc(C(=O)N(CC)CCCC)cc2)c2cccc(OC)c2)C[C@H]1C` is more than 1520; for `C=CCN1C[C@H](C)N([C@H](c2ccc(C(=O)N(CCC)CCC)cc2)c2cccc(OC)c2)C[C@H]1C` it is more than 763.
The same measure, in the same setting: the figure for `C=CCN1C[C@H](C)N([C@H](c2ccc(C(=O)N(C)C)cc2)c2cccc(OC)c2)C[C@H]1C` is more than 2080; for `C=CCN1C[C@H](C)N([C@H](c2ccc(C(=O)N3CCCCC3)cc2)c2cccc(OC)c2)C[C@H]1C` it is more than 684.

For the next assay, the target named is Opioid receptors; mu & delta (Rattus norvegicus) (UniProt P33533+P33535). Briefly: Binding affinity ratio on mu opioid receptor( rat brain membranes) with respect to delta opioid receptor (rat brain membranes).
Sequence of Opioid receptors; mu & delta (Rattus norvegicus) (P33533 whole entry, looked up): as the sequence (P33533 whole entry) above
Sequence of Opioid receptors; mu & delta (Rattus norvegicus) (P33535 whole entry, looked up): as the sequence (P33535 whole entry) above
Details: not given
In outline:
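Ratio of IC50 from [³H]DAMGO binding to rat brain membranes over IC50 from [³H]DADLE binding to rat brain membranes (μ sites blocked with 100 nM DAMGO). Both assays run at 25 °C in Tris-HCl pH 7.4, nine concentrations, run twice.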
With `C=CCN1C[C@H](C)N([C@H](c2ccc(C(=O)N3CCCCCC3)cc2)c2cccc(OC)c2)C[C@H]1C`, the Ratio is more than 305.
With `C=CCN1C[C@H](C)N([C@H](c2ccc(C(=O)N(CC)CCCC)cc2)c2cccc(OC)c2)C[C@H]1C`, the Ratio was 286.
Same read-out and setting: the figure for `C=CCN1C[C@H](C)N([C@H](c2ccc(C(=O)N(CCC)CCC)cc2)c2cccc(OC)c2)C[C@H]1C` is 305; for `C=CCN1C[C@H](C)N([C@H](c2ccc(C(=O)N(C)C)cc2)c2cccc(OC)c2)C[C@H]1C` it is 679; for `C=CCN1C[C@H](C)N([C@H](c2ccc(C(=O)N3CCCCC3)cc2)c2cccc(OC)c2)C[C@H]1C` it is more than 171.

A further assay addresses Opioid receptors; mu & delta (Homo sapiens) (UniProt P41143+P35372). As to the kind of experiment: Relative binding affinity to mu and delta opioid receptors.
Details: not given
It is filed as protein assay.
On to `C=CCN1C[C@H](C)N([C@H](c2ccc(C(=O)N3CCCCCC3)cc2)c2cccc(OC)c2)C[C@H]1C`, for which the Mu/delta ratio was determined as 344.
As for `C=CCN1C[C@H](C)N([C@H](c2ccc(C(=O)N(CC)CCCC)cc2)c2cccc(OC)c2)C[C@H]1C`, the Mu/delta ratio was determined as 327.
Turning to `C=CCN1C[C@H](C)N([C@H](c2ccc(C(=O)N(CCC)CCC)cc2)c2cccc(OC)c2)C[C@H]1C`, the Mu/delta ratio was found to be 811.
As to `C=CCN1C[C@H](C)N([C@H](c2ccc(C(=O)N(C)C)cc2)c2cccc(OC)c2)C[C@H]1C`, the Mu/delta ratio worked out at 540.
Still for that read-out and setting: the figure for `C=CCN1C[C@H](C)N([C@H](c2ccc(C(=O)N3CCCCC3)cc2)c2cccc(OC)c2)C[C@H]1C` is 158.
